In PMC8939876 (RSC Advances, 2019):

Assays:
Assay type in all cases: cell-based
[1] = test system: Plasmodium falciparum D6 (CQ-sensitive); details: D6, read-out: In vitro activity (IC50 nM) D6
[2] = test system: Plasmodium falciparum Dd2 (MDR strain with Old World genetic background); details: DD2, read-out: In vitro activity (IC50 nM) Dd2
[3] = test system: Plasmodium falciparum 7G8 (MDR strain with New World genetic background); details: 7G8, read-out: In vitro activity (IC50 nM) 7G8
[4] = test system: HepG2 cells; assay: HepG2 cytotoxicity assay; details: Homo sapiens, HepG2, read-out: Cytotoxicity (nM) vs. HepG2
In short: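 HepG2 cells kept in RPMI-1640 with 10% FBS (37 °C, 5% CO2) were seeded at 2 × 10^4/well and left to attach overnight. Test compound (10 mM DMSO stock) was serially diluted in medium and applied for 24–36 h. Cells then had fresh medium for 24 h more, then resazurin (final 10 μM) for 3 h. Fluorescence read at ex 560/em 590 nm. IC50 from nonlinear logistic regression.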

[5] = test system: panel of Plasmodium falciparum malaria parasites; details: for antimalarial activity against all tested strains (in words): D6, Dd2, 7G8 strains; for therapeutic index (the ratio of cytotoxicity to antimalarial therapeutic efficacy): HepG2 cytotoxicity vs antimalarial IC50

Structure (SMILES) | IC50 [1] | IC50 [2] | IC50 [3] | CC50 [4] | antimalarial activity against all tested strains (in words) [5] | therapeutic index (the ratio of cytotoxicity to antimalarial therapeutic efficacy) [5]
COc1ccc2[nH]c3ccc(Oc4ccc(Cl)cc4)cc3c(=O)c2c1 [2p, 2-(4-Chlorophenoxy)-7-methoxyacridin-9(10H)-one] | 573 nM | 513 nM | 911 nM | > 200000 nM |  | 
CCN(CC)CCn1c2ccc([N+](=O)[O-])cc2c(=O)c2ccc(OC)cc21 [2l, 10-(2-(Diethylamino)ethyl)-6-methoxy-2-nitroacridin-9(10H)-one] | 405 nM | 684 nM | 462 nM | 12300 nM |  | 
COc1cccc2c(=O)c3cc(OC(F)(F)F)ccc3[nH]c12 [2v, 5-Methoxy-2-(trifluoromethoxy)acridin-9(10H)-one] | 27.7 nM | 15.5 nM | 46.3 nM | 139000 nM | excellent activity | high
COc1ccc2c(=O)c3cc(S(=O)(=O)C(F)(F)F)ccc3[nH]c2c1 [2g, 6-Methoxy-2-((trifluoromethyl)sulfonyl)acridin-9(10H)-one] | 11.6 nM | 11.6 nM | 22.2 nM | > 200000 nM | excellent activity | high
COc1ccc2c(=O)c3cccc(OC(F)(F)F)c3[nH]c2c1 [2f, 3-Methoxy-5-(trifluoromethoxy)acridin-9(10H)-one] | 782 nM | 753 nM | 1140 nM | > 200000 nM |  | 
COc1ccc2c(=O)c3cc([N+](=O)[O-])ccc3[nH]c2c1 [2j, 6-Methoxy-2-nitroacridin-9(10H)-one] | 84.1 nM | 98.1 nM | 35 nM | > 200000 nM |  | 
COc1ccc2c(=O)c3c(F)c(F)c(F)c(F)c3[nH]c2c1 [2n, 1,2,3,4-Tetrafluoro-6-methoxyacridin-9(10H)-one] | 257 nM | 325 nM | 41.8 nM | > 200000 nM |  | 
COc1ccc2c(=O)c3cc(Oc4ccc(Cl)cc4)ccc3[nH]c2c1 [2e, 2-(4-Chlorophenoxy)-6-methoxyacridin-9(10H)-one] | 8.84 nM | 11.7 nM | 13.5 nM | > 200000 nM | excellent activity | high
O=c1c2cc(OC(F)(F)F)ccc2[nH]c2cc3ccccc3cc12 [2x, 2-(Trifluoromethoxy)benzo[b]acridin-12(5H)-one] | 7.03 nM | 0.563 nM | 16.5 nM | > 200000 nM | excellent activity | high
COc1ccc2[nH]c3c(F)c(F)c(F)c(F)c3c(=O)c2c1 [2t, 1,2,3,4-Tetrafluoro-7-methoxyacridin-9(10H)-one] | > 2500 nM | 1950 nM | 393 nM | > 200000 nM |  | 
COc1ccc2[nH]c3cc(F)cc(F)c3c(=O)c2c1 [2s, 1,3-Difluoro-7-methoxyacridin-9(10H)-one] | 0.05 nM | 0.29 nM | 0.2 nM | > 200000 nM | excellent activity | high
Cc1ccc2[nH]c3ccc(OC(F)(F)F)cc3c(=O)c2c1 [2w, 2-Methyl-7-(trifluoromethoxy)acridin-9(10H)-one] | 63.1 nM | 49.2 nM | 109 nM | > 200000 nM |  | 
COc1ccc2[nH]c3ccc(OC(F)(F)F)cc3c(=O)c2c1 [2o, 2-Methoxy-7-(trifluoromethoxy)acridin-9(10H)-one] | 632 nM | 425 nM | 437 nM | > 200000 nM |  | 
COc1ccc2c(=O)c3cc(C#N)ccc3[nH]c2c1 [2i, 6-Methoxy-9-oxo-9,10-dihydroacridine-2-carbonitrile] | 100 nM | 177 nM | 228 nM | > 200000 nM |  | 
COc1ccc2c(=O)c3cc(OC(F)(F)F)ccc3[nH]c2c1 [2d, 6-Methoxy-2-(trifluoromethoxy)acridin-9(10H)-one] | 0.103 nM | 1.1 nM | 1.51 nM | > 200000 nM | excellent activity | high
CCN(CC)CCCC(C)Nc1ccnc2cc(Cl)ccc12 (centres unmarked) [CQ, chloroquine, reference compound] |  |  | 172 nM |  |  | 
COc1ccc2[nH]c3c(OC(F)(F)F)cccc3c(=O)c2c1 [2q, 2-Methoxy-5-(trifluoromethoxy)acridin-9(10H)-one] | 1490 nM | 1680 nM | > 2500 nM | > 200000 nM |  | 
O=c1c2cc(OCCCl)ccc2[nH]c2cc(F)cc(F)c12 [2u, 7-(2-Chloroethoxy)-1,3-difluoroacridin-9(10H)-one] | 11.6 nM | 0.91 nM | 1.22 nM | > 200000 nM | excellent activity | high
O=C1C(O)=C([C@H]2CC[C@H](c3ccc(Cl)cc3)CC2)C(=O)c2ccccc21 [ATV, atovaquone, reference compound] | 0.1 nM | 0.1 nM |  |  |  | 
COc1ccc2[nH]c3ccc(C#N)cc3c(=O)c2c1 [2r, 7-Methoxy-9-oxo-9,10-dihydroacridine-2-carbonitrile] | 983 nM | 932 nM | > 2500 nM | > 200000 nM |  | 
